Source: PubChem
rRNA inh HTS: inhibits bacterial ribosomal RNA function over humanized ribosomes; E. coli WT GFP vs humanized-ribosome RFP mutants, fluorescence, 24 h; stronger effect = lower value; DMSO median 0, no signal -100; GFP signal change (wild-type ribosome), % (concentration not given with the values); 350,000 tested, 1.6% active;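 active = significant combined selectivity score with lowered wild-type GFP, culture density cut under 30%, mutant RFP and density less affected; inactive = any of these conditions unmet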
PGC1a acetyl inh: PGC1a acetylation modulation, inhibitor mode. AID 651687. inhibition, % at 15.6 µM. 350,000 tested, 0.17% active. U2OS PGC1a acetylation, AlphaScreen anti-acetyl-lysine; with virally co-expressed GCN5 acetyltransferase;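 active = every replicate shows inhibition of at least 40%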;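 note: 0% = neutral control wells and 100% = positive control wells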
S100A4 inh HTS: S100A4-myosin IIA interaction inhibition | S100A4/TAMRA-MyoIIA peptide fluorescence polarization | AID 652163 | inhibition, % at 10.7 µM | 360,000 tested, 0.14% active | P26447;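 active = mean inhibition of at least 70% across replicates, with every replicate also reaching that level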
Target sequence (P26447 whole entry, looked up): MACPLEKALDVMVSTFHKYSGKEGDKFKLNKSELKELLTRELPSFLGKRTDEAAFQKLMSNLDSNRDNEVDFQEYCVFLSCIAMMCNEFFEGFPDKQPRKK
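Test system: S100A4 monomer protein; Medium: HEPES pH 7.2 with CaCl2, KCl, NaCl, DTT, Triton; Probe or stimulus: TAMRA-labelled myosin IIA heavy-chain peptide probe, 5 nM; Doses: one dose per compound; Times: polarization read 5 min after assay mix addition, stable 5–60 min; Benchmarks: neutral control DMSO, positive control TFP.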
C2C12 statin: protects C2C12 myotubes from simvastatin toxicity. 330,000 tested, 0.78% active. rescue of ATP level, % at 7.49 µM. ATP luminescence, 48 h; scaled: DMSO 0, geranylgeraniol control 100. AID 602340;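 active = mean ATP rescue above about 67%, or every replicate alone reaching that limit, limit read from the data, passing the limit was not always enough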;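 note: myotubes were challenged with 10 µM simvastatin during compound exposure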
SIRT5 block: blocks human SIRT5 desuccinylation of peptide | Q9NXA8 | Purified SirT5, succinyl-peptide AMC, trypsin-coupled fluorescence | inhibition, % at 15 µM | 330,000 tested, 1.1% active; in the data active = inhibition above about 15%
Target sequence (Q9NXA8 whole entry, looked up): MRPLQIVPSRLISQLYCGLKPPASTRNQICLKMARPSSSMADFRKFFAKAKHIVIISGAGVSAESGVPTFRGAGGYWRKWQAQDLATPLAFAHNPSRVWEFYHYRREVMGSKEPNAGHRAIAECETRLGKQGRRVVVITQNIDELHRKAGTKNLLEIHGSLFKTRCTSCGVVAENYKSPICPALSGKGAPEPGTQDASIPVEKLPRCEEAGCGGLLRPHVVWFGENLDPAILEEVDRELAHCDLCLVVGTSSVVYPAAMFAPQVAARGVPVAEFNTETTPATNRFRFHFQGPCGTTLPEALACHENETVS
Cneo AK release: Cryptococcus neoformans lysis via adenylate kinase release; C. neoformans lysis, adenylate kinase release luminescence, 4 h; normalised: neutral wells 0, clomiphene wells 100; 360,000 tested, 0.2% active; AID 651654; lysis activity, % at 15 µM;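 active = mean lysis activity across replicates of at least 80%, whatever share of replicates individually reach that level; inactive = mean lysis activity below 80%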
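Material: C. neoformans cells | Amount: Yeast cell density of 5 × 10^6 cells/mL | Medium: Fresh YPD growth medium | Dosing: Single dose | Times: Static 4 h at 37 °C with compound, 1 h detection | Detection: AK luminescence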
* marks the source's active call; other numbers are inactive results. Most compounds without a hit are left out; they make up all but 3% or so of the library.

`COc1ccccc1C#Cc1ccc([C@@H]2[C@@H](CO)N3CCCCN(C(=O)C4CCCC4)C[C@H]23)cc1` gave PGC1a acetyl inh -36, S100A4 inh HTS -4, SIRT5 block 14 and Cneo AK release 3.
`Cc1noc(C)c1S(=O)(=O)N(C)C[C@H]1Oc2ccc(N(C)C)cc2CC(=O)N([C@H](C)CO)C[C@H]1C` gave rRNA inh HTS -1, PGC1a acetyl inh 6, S100A4 inh HTS 129*, C2C12 statin -22, SIRT5 block -2 and Cneo AK release -8.
For CO[C@H]1CN(C)C(=O)c2cc(NS(=O)(=O)c3ccc(C)cc3)ccc2OC[C@@H](C)N(Cc2nccs2)C[C@@H]1C the results were rRNA inh HTS 0, PGC1a acetyl inh -25, S100A4 inh HTS -2, C2C12 statin -5, SIRT5 block -3 and Cneo AK release 0.
Cc1ccc(S(=O)(=O)OCCC2=CC(=O)CCN2Cc2ccccc2)cc1 was read as rRNA inh HTS -18, PGC1a acetyl inh 63*, S100A4 inh HTS 3, C2C12 statin 21 and Cneo AK release -1.
`CCC(=O)Nc1ccc2c(c1)C(=O)N(C)C[C@@H](OC)[C@H](C)CN[C@H](C)CO2` gave rRNA inh HTS 0, PGC1a acetyl inh -5, S100A4 inh HTS -2, C2C12 statin 8, SIRT5 block -12 and Cneo AK release -11.
Screening COc1cc(/C=C(\C#N)C(=O)c2ccc(O)c(O)c2)cc(I)c1O returned PGC1a acetyl inh 7, S100A4 inh HTS -15, C2C12 statin 1, SIRT5 block 20* and Cneo AK release 0.
`CCSc1cc(C)nc2c(-c3ccc(Cl)cc3)c(C)nn12` gave rRNA inh HTS 14, PGC1a acetyl inh -1, S100A4 inh HTS 5, C2C12 statin 93*, SIRT5 block -1 and Cneo AK release 1.
`Cc1noc(C)c1COc1ccc(C(=O)NNC(=O)c2ccccc2)cc1` gave rRNA inh HTS 5, PGC1a acetyl inh -5, S100A4 inh HTS 6, C2C12 statin -53 and SIRT5 block -7.
For COc1ccccc1NC(=O)N[C@H]1CC[C@@H](CC(=O)N2CCC(Cc3ccccc3)CC2)O[C@H]1CO the results were rRNA inh HTS -3, PGC1a acetyl inh -5, S100A4 inh HTS 5, C2C12 statin 9, SIRT5 block -4 and Cneo AK release 3.
COc1ccc(CCNC(=O)c2cc3c(=O)n4ccccc4nc3n(C3CCCCC3)c2=N)cc1 was read as rRNA inh HTS -30, S100A4 inh HTS -11, C2C12 statin 32, SIRT5 block -2 and Cneo AK release 14.
For COc1ccc2c3c(n(C)c2c1)[C@H](CO)N(C(=O)CN1CCOCC1)CC31CCN(C(=O)CC2CC2)CC1 the results were rRNA inh HTS -3.
`O=C(Nc1ccccc1)c1ccccc1NC(=O)c1ccccc1[N+](=O)[O-]` gave rRNA inh HTS -20, PGC1a acetyl inh -4, S100A4 inh HTS 0, C2C12 statin -5, SIRT5 block -1 and Cneo AK release 1.
Screening COc1cc(OC)c(C(=O)OCC(=O)N(Cc2ccccc2)C(C)(C)C)cc1OC returned rRNA inh HTS -30*, PGC1a acetyl inh 6, S100A4 inh HTS 0 and SIRT5 block 7.
For CC(=O)[C@]12O[C@]3(COC[C@H](c4ccccc4)N3C1=O)[C@@H]1C(=O)N(C)C(=O)[C@@H]12 the results were PGC1a acetyl inh 4, S100A4 inh HTS -7, SIRT5 block -4 and Cneo AK release -16.
For COc1ccc(-c2ccccc2)cc1NC(=O)c1cccs1 the results were rRNA inh HTS -5, PGC1a acetyl inh 10, S100A4 inh HTS -8, C2C12 statin -19, SIRT5 block 16* and Cneo AK release -5.
For COc1cc(-c2nc3ccccc3s2)ccc1O the results were PGC1a acetyl inh 4, C2C12 statin -26 and Cneo AK release 2.
`Cc1ccc(-c2cn(-c3ccc(OC(F)F)cc3)c3[n+]2CCCCC3)cc1` gave rRNA inh HTS -36*, S100A4 inh HTS -2, C2C12 statin -56, SIRT5 block -1 and Cneo AK release 1.
CN1CCN(/N=C/c2ccc(N(c3ccccc3)c3ccccc3)cc2)CC1 was read as rRNA inh HTS -8, PGC1a acetyl inh 56*, S100A4 inh HTS 0, C2C12 statin -7, SIRT5 block 0 and Cneo AK release -4.
`O=C(NC1CCCC1)N1CC(=O)N2[C@H](CO)[C@H](c3ccc(-c4ccccc4)cc3)[C@@H]2C1` gave rRNA inh HTS -4.
For Cc1[nH]c2ccccc2c1C(=O)CSc1nc2ccccc2[nH]1 the results were rRNA inh HTS -28*, PGC1a acetyl inh 3, S100A4 inh HTS 0, C2C12 statin 23, SIRT5 block 2 and Cneo AK release -1.
Screening Cc1ccc(C(=O)Nc2ccc(O)cc2C(=O)O)cc1C returned rRNA inh HTS -25*, PGC1a acetyl inh 2, S100A4 inh HTS 3, C2C12 statin 0, SIRT5 block 3 and Cneo AK release -5.
Screening COc1ccccc1C(=O)Nc1ccc(S(=O)(=O)N2CCCCC2c2cccnc2)cc1 (stereo not drawn) returned rRNA inh HTS -22*, PGC1a acetyl inh -16, S100A4 inh HTS -3 and SIRT5 block -4.
O=C(CN1CCOCC1)N1CC2(C1)[C@H](c1ccccc1)[C@@H](CO)N2Cc1ccccc1 was read as rRNA inh HTS 4, PGC1a acetyl inh 5, S100A4 inh HTS 16 and SIRT5 block -4.
Screening CN(Cc1nccn1C)C(=O)CC1C(=O)NCCN1Cc1ccccc1C(F)(F)F (stereo not drawn) returned rRNA inh HTS 6, PGC1a acetyl inh -2, S100A4 inh HTS -2, C2C12 statin 2, SIRT5 block 17* and Cneo AK release 1.
Cc1cc(C)c(N=C2CCCN2Cc2ccccc2)c(C#N)c1 was read as PGC1a acetyl inh -18, C2C12 statin 84* and Cneo AK release -2.
